Measured values as given in ChEMBL document CHEMBL5252634, “Design, synthesis and in vitro cytotoxicity evaluation of indolo-pyrazoles grafted with thiazolidinone as tubulin polymerization inhibitors” (RSC Med Chem, 2023).

How the values were obtained:
Tubulin (Homo sapiens) = Tubulin (Homo sapiens) (UniProt P68371+Q9H4B7+P0DPH7+P68366+Q13509+Q71U36+P04350+Q3ZCM7+P07437+P68363+Q9BQE3+Q6PEY2+Q13885+Q9BVA1+Q9BUF5); experiment: Inhibition of tubulin polymerization (unknown origin) at 3 uM measured after 1 hr relative to control; type: protein-complex assay
How it was run: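 Fluorescence-based tubulin polymerization kit: tubulin, GTP and tubulin glycerol buffer mixed and added to compound (from 10x stocks), enhancer and inhibitor reference standards, and blanks in a plate prewarmed to 37 °C. Read kinetically for 1 h at ex 360/em 450 nm.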

B16-F10 = experiment: Cytotoxicity against mouse B16-F10 cells assessed as reduction in cell viability measured after 48 hrs by MTT assay; type: functional, cell-based; conditions: B16-F10, 48 h
How it was run: (§1)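 Cells kept in medium with 10% FBS and 1% antibiotic–antimycotic at 37 °C, 5% CO2. Seeded at 3000–4000 cells/well, grown overnight, then given fresh medium with a range of concentrations (diluted from 10 mM DMSO stocks) for 48 h. MTT (0.5 mg/mL) added for 3–4 h at 37 °C. Formazan dissolved in DMSO and absorbance read at 570 nm.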

A549 = experiment: Cytotoxicity against human A549 cells assessed as reduction in cell viability measured after 48 hrs by MTT assay; type: functional, cell-based; conditions: A549, 48 h; how it was run: as §1
[1] = Cytotoxicity against human BEAS-2B cells assessed as reduction in cell viability measured after 48 hrs by MTT assay; type: toxicity, cell-based; how it was run: as §1
SK-MEL-28 [2] = experiment: Cytotoxicity against human SK-MEL-28 cells assessed as reduction in cell viability measured after 48 hrs by MTT assay; type: functional, cell-based; conditions: SK-MEL-28, 48 h; how it was run: as §1
HCT-116 = experiment: Cytotoxicity against human HCT-116 cells assessed as reduction in cell viability measured after 48 hrs by MTT assay; type: functional, cell-based; conditions: HCT-116, 48 h; how it was run: as §1
SK-MEL-28 [3] = experiment: Induction of cell cycle arrest in human SK-MEL-28 cells assessed as accumulation of cells at G0/G1 phase at 4.13 uM incubated for 48 hrs by flow cytometry (reference value: 79.59%); type: functional
SK-MEL-28 [4] = experiment: Induction of cell cycle arrest in human SK-MEL-28 cells assessed as accumulation of cells at G2/M phase at 4.13 uM incubated for 48 hrs by flow cytometry (reference value: 13.14%); type: functional
SK-MEL-28 [5] = experiment: Induction of cell cycle arrest in human SK-MEL-28 cells assessed as accumulation of cells at S phase at 4.13 uM incubated for 48 hrs by flow cytometry (reference value: 6.34%); type: functional

Row | inhibition (Tubulin (Homo sapiens)) [%] | SMILES | IC50 (B16-F10) [µM] | IC50 (A549) [µM] | IC50 at 48 h [1] [µM] | IC50 (SK-MEL-28 [2]) [µM] | IC50 (HCT-116) [µM] | Activity (SK-MEL-28 [3]) [%] | Activity (SK-MEL-28 [4]) [%] | Activity (SK-MEL-28 [5]) [%]
1 | 60 | CC(=O)O[C@H]1C(=O)[C@@]2(C)[C@H]([C@H](OC(=O)c3ccccc3)[C@]3(O)C[C@H](OC(=O)[C@H](O)[C@@H](NC(=O)c4ccccc4)c4ccccc4)C(C)=C1C3(C)C)[C@]1(OC(C)=O)CO[C@@H]1C[C@@H]2O |  |  |  |  |  |  |  | 
2 |  | CCc1ccccc1-n1nc(-c2cn(Cc3ccccc3)c3ccccc23)cc1/N=C1/NC(=O)CS1 | > 50 | 36.5 | 27.4 | 33.8 | 35.8 |  |  | 
3 |  | CCc1ccccc1-n1nc(-c2c[nH]c3ccc(OC)cc23)cc1/N=C1/NC(=O)CS1 | 10.8 | 25.8 | 32 | > 50 | 18 |  |  | 
4 |  | COc1ccc2[nH]cc(-c3cc(/N=C4/NC(=O)CS4)n(-c4ccc(Cl)cc4)n3)c2c1 | 39.4 | 20.9 |  | 11.3 | 11.2 |  |  | 
5 |  | CCn1cc(-c2cc(/N=C3/NC(=O)CS3)n(-c3ccc(C#N)cc3)n2)c2ccccc21 | 18.6 | 39.2 | > 50 | 25 | > 50 |  |  | 
6 |  | Cn1cc(-c2cc(/N=C3/NC(=O)CS3)n(-c3cccc(Cl)c3)n2)c2ccccc21 | > 50 | 22.9 |  | 26.1 | 23.6 |  |  | 
7 |  | N#Cc1ccc(-n2nc(-c3c[nH]c4ccccc34)cc2/N=C2/NC(=O)CS2)cc1 | > 50 | 34 |  | 25.4 | > 50 |  |  | 
8 |  | CCc1ccccc1-n1nc(-c2cn(CC)c3ccccc23)cc1/N=C1/NC(=O)CS1 | > 50 | 33 |  | > 50 | 19.8 |  |  | 
9 |  | CCc1ccccc1-n1nc(-c2cn(CC)c3ccc(Br)cc23)cc1/N=C1/NC(=O)CS1 | > 50 | 33.9 |  | 34.3 | > 50 |  |  | 
10 |  | O=C1CS/C(=N\c2cc(-c3c[nH]c4ccccc34)nn2-c2ccc(Cl)cc2)N1 | > 50 | 16.4 |  | 12.8 | 13.8 |  |  | 
11 |  | COc1ccc2[nH]cc(-c3cc(/N=C4/NC(=O)CS4)n(-c4cccc(Cl)c4)n3)c2c1 | > 50 | 22.6 | 21.7 | 6.22 | 10.8 |  |  | 
12 |  | Cn1cc(-c2cc(/N=C3/NC(=O)CS3)n(-c3ccc(Cl)cc3)n2)c2ccccc21 | > 50 | 30.2 |  | > 50 | > 50 |  |  | 
13 |  | O=C1CS/C(=N\c2cc(-c3cn(Cc4ccccc4)c4ccccc34)nn2-c2cccc(Cl)c2)N1 | > 50 | > 50 | > 50 | > 50 | > 50 |  |  | 
14 |  | CCn1cc(-c2cc(/N=C3/NC(=O)CS3)n(-c3ccc(Cl)cc3)n2)c2cc(Br)ccc21 | 18.4 | 33.7 |  | 24.9 | > 50 |  |  | 
15 |  | CCc1ccccc1-n1nc(-c2c[nH]c3ccccc23)cc1/N=C1/NC(=O)CS1 | 18.5 | 25.3 | 14.8 | 23.2 | 36.8 |  |  | 
16 |  | CCc1ccccc1-n1nc(-c2cn(C)c3ccc(OC)cc23)cc1/N=C1/NC(=O)CS1 | > 50 | > 50 | > 50 | 28 | 34.1 |  |  | 
17 |  | COc1ccc2c(c1)c(-c1cc(/N=C3/NC(=O)CS3)n(-c3cccc(Cl)c3)n1)cn2C | 23.4 | > 50 |  | > 50 | 22.2 |  |  | 
18 |  | Cn1cc(-c2cc(/N=C3/NC(=O)CS3)n(-c3ccc(C#N)cc3)n2)c2cc(Br)ccc21 | 10.6 | > 50 |  | > 50 | 37.3 |  |  | 

Row | inhibition (Tubulin (Homo sapiens)) [%] | SMILES | IC50 (B16-F10) [µM] | IC50 (A549) [µM] | IC50 at 48 h [1] [µM] | IC50 (SK-MEL-28 [2]) [µM] | IC50 (HCT-116) [µM] | Activity (SK-MEL-28 [3]) [%] | Activity (SK-MEL-28 [4]) [%] | Activity (SK-MEL-28 [5]) [%]
19 |  | CCn1cc(-c2cc(/N=C3/NC(=O)CS3)n(-c3ccc(Cl)cc3)n2)c2ccccc21 | > 50 | 38.7 | > 50 | 29.7 | 37.9 |  |  | 
20 |  | CCc1ccccc1-n1nc(-c2cn(C)c3ccc(Br)cc23)cc1/N=C1/NC(=O)CS1 | > 50 | > 50 |  | > 50 | > 50 |  |  | 
21 |  | Cn1cc(-c2cc(/N=C3/NC(=O)CS3)n(-c3ccc(Cl)cc3)n2)c2cc(Br)ccc21 | 11.3 | 19.2 | > 50 | 26.9 | 13.5 |  |  | 
22 |  | COc1ccc2c(c1)c(-c1cc(/N=C3/NC(=O)CS3)n(-c3ccc(Cl)cc3)n1)cn2Cc1ccccc1 | > 50 | > 50 |  | > 50 | > 50 |  |  | 
23 |  | CCn1cc(-c2cc(/N=C3/NC(=O)CS3)n(-c3ccc(Cl)cc3)n2)c2cc(OC)ccc21 | 14.2 | 48.1 | > 50 | > 50 | > 50 |  |  | 
24 |  | CCc1ccccc1-n1nc(-c2cn(C)c3ccccc23)cc1/N=C1/NC(=O)CS1 | > 50 | 39.1 |  | 49.9 | > 50 |  |  | 
25 |  | CCN(CC)CCNC(=O)c1c(C)[nH]c(/C=C2\C(=O)Nc3ccc(F)cc32)c1C [SUNITINIB] | 15.3 | 5.73 | 6.09 | 4.13 | 10.7 | 76.33 | 17.92 | 5.09
26 |  | CCn1cc(-c2cc(/N=C3/NC(=O)CS3)n(-c3cccc(Cl)c3)n2)c2ccccc21 | 21.2 | 26 |  | 26 | > 50 |  |  | 
27 |  | O=C1CS/C(=N\c2cc(-c3cn(Cc4ccccc4)c4ccccc34)nn2-c2ccc(Cl)cc2)N1 | > 50 | 46.4 |  | > 50 | > 50 |  |  | 
28 |  | CCn1cc(-c2cc(/N=C3/NC(=O)CS3)n(-c3ccc(C#N)cc3)n2)c2cc(Br)ccc21 | 11 | 36.6 |  | 32.1 | > 50 |  |  | 
29 |  | CCn1cc(-c2cc(/N=C3/NC(=O)CS3)n(-c3cccc(Cl)c3)n2)c2cc(Br)ccc21 | > 50 | > 50 |  | 31.4 | > 50 |  |  | 
30 |  | CCn1cc(-c2cc(/N=C3/NC(=O)CS3)n(-c3cccc(Cl)c3)n2)c2cc(OC)ccc21 | 36.4 | 16.9 |  | > 50 | 14.8 |  |  | 
31 |  | CCc1ccccc1-n1nc(-c2cn(CC)c3ccc(OC)cc23)cc1/N=C1/NC(=O)CS1 | > 50 | 24.2 |  | 26.8 | 45.8 |  |  | 
32 |  | N#Cc1ccc(-n2nc(-c3cn(Cc4ccccc4)c4ccccc34)cc2/N=C2/NC(=O)CS2)cc1 | > 50 | 22.3 |  | > 50 | 33.1 |  |  | 
33 |  | Cn1cc(-c2cc(/N=C3/NC(=O)CS3)n(-c3ccc(C#N)cc3)n2)c2ccccc21 | > 50 | 37.2 |  | 22.7 | 25.1 |  |  | 
34 |  | Cn1cc(-c2cc(/N=C3/NC(=O)CS3)n(-c3cccc(Cl)c3)n2)c2cc(Br)ccc21 | 26 | 32.8 |  | 17 | 20.7 |  |  | 
35 |  | O=C1CS/C(=N\c2cc(-c3c[nH]c4ccccc34)nn2-c2ccccc2)N1 | > 50 | 22.5 | > 50 | 34 | > 50 |  |  | 
